Measured values taken from ChEMBL document CHEMBL1135487, “Structure-activity relationship for enhancement of paracellular permeability across Caco-2 cell monolayers by 3-alkylamido-2-alkoxypropylphosphocholines” (J Med Chem, 2002).

How the values were obtained:
[1] = Concentration to decrease mitochondrial dehydrogenase vs concentration to decrease TEER (IC50/EC50); format: functional
How it was run: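 Ratio of two values measured on Caco-2 cells (passage 45–55). IC50: cells grown 96 h, exposed 20 min to phospholipid in HBSS, MTT added for 120 min more, SDS/HCl-isobutanol stop, absorbance 590 nm. EC50: 20–22-day monolayers (TEER 600–800 Ω·cm²), 20 min apical exposure in HBSS at room temperature, 50% TEER fall vs untreated. Triplicates.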

Caco-2 [2] = test: Increase in the mannitol flux by 10-fold (EC10x) of the control value; format: functional, Homo sapiens
How it was run: (§1)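 Caco-2 monolayers on filters, TEER 600–800 Ω·cm². Enhancer at 0.01–5.0 mM in HBSS applied apically for 20 min, then washed out. Apical side then given 0.1 mM [3H]mannitol, 37 °C, sink conditions. Basolateral samples taken at 20, 40, 60 and 90 min and counted by liquid scintillation. EC10x = concentration raising mannitol permeability 10-fold over control; triplicate.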

Caco-2 [3] = test: Decrease in the trans-epithelial electrical resistance(TEER) in Caco-2 cell monolayers; format: functional, cell-based; details: Homo sapiens
How it was run: (§2)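 Caco-2 cells (passage 45–55) grown on 1.0 cm² polycarbonate filters for 20–22 days and equilibrated 1 h in HBSS (25 mM HEPES, 25 mM glucose, pH 7.4) at 37 °C; monolayers with TEER 600–800 Ω·cm² used. Compound applied apically in HBSS at various concentrations for 20 min at room temperature. TEER read by voltohmmeter, blank filter subtracted. EC50 = concentration cutting TEER 50% versus untreated; triplicate, mean ± SD.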

Caco-2 [4] = test: Critical Micelle Concentration (CMC) determined by fluorescence assay using DPH as a probe; format: functional, Homo sapiens
How it was run: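 Aqueous phosphocholine solutions over a concentration range received DPH (1 µL of 10 mM stock in THF per 2 mL). They were held 30 min in the dark at room temperature, then fluorescence was read (ex 365, em 460 nm). CMC was taken as the intersection of linear fits below and above the intensity inflection; mean of triplicates.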

Caco-2 [5] = test: Concentration to decrease the transepithelial electrical resistance (TEER) in Caco-2 cell monolayers; format: functional, cell-based; details: Homo sapiens; how it was run: as §2
Caco-2 [6] = test: Concentration to increase the mannitol flux by 10-fold (EC10x) of the control value; format: functional, Homo sapiens; how it was run: as §1

Molecule `CCCCCCCCCCCCOC(CNC(=O)CCCCCCCCC)COP(=O)([O-])OCC[N+](C)(C)C` (centres undefined) has a Potency index [1] of 1.92, an EC10x (Caco-2 [2]) of over 3000 µM and an EC50 (Caco-2 [3]) of 1040 µM.

Work on `CCCCCCCCCC(=O)NCC(COP(=O)([O-])OCC[N+](C)(C)C)OCCCCCC` (centres undefined) yielded a Potency index [1] of 2.38, an EC10x (Caco-2 [2]) of 730 µM and an EC50 (Caco-2 [3]) of 420 µM.

For `CCCCCCCCCCCCCC(=O)NCC(COP(=O)([O-])OCC[N+](C)(C)C)OCC` (centres undefined), the Potency index [1] was 2, the EC10x (Caco-2 [2]) was 890 µM and the EC50 (Caco-2 [3]) was 80 µM. The CMC (Caco-2 [4]) was 148 µM.

Work on `CCCCCCCCCCCCOC(CNC(C)=O)COP(=O)([O-])OCC[N+](C)(C)C` (centres undefined) yielded a Potency index [1] of 1.72, an EC10x (Caco-2 [2]) of 4270 µM and an EC50 (Caco-2 [3]) of 780 µM.

Molecule `CCCCCCCCCCCCCCCC(=O)NCC(COP(=O)([O-])OCC[N+](C)(C)C)OCCCCCC` (centres undefined) has a Potency index [1] of 0.6, an EC10x (Caco-2 [2]) of 1610 µM and an EC50 (Caco-2 [3]) of 520 µM.

Molecule `CCCCCCCCCCCCCCCCOC(CNC(=O)CCCCCCCCC)COP(=O)([O-])OCC[N+](C)(C)C` (centres undefined) has an EC10x (Caco-2 [2]) of over 2000 µM and an EC50 (Caco-2 [3]) of over 2000 µM.

`CCCCCCCCCC(=O)NCC(COP(=O)([O-])OCC[N+](C)(C)C)OCCCCCCCC` (centres undefined) showed a Potency index [1] of 1.27, an EC50 (Caco-2 [5]) of 300 µM and a CMC (Caco-2 [4]) of 55.3 µM. For the same molecule, the EC10x (Caco-2 [6]) was 1210 µM.

In the case of `CCCCCCCCCCCCCCCC(=O)NCC(COP(=O)([O-])OCC[N+](C)(C)C)OCCCCCCCCCC` (centres undefined), the EC10x (Caco-2 [2]) is reported as over 2000 µM and the EC50 (Caco-2 [3]) is reported as over 2000 µM.

For `CCCCCCCCCCCC(=O)NCC(COP(=O)([O-])OCC[N+](C)(C)C)OCCCCCC` (centres undefined), the Potency index [1] was 0.84, the EC10x (Caco-2 [2]) was 1010 µM and the EC50 (Caco-2 [3]) was 190 µM.

For `CCCCOC(CNC(=O)CCC)COP(=O)([O-])OCC[N+](C)(C)C` (centres undefined), the EC10x (Caco-2 [2]) was over 5000 µM and the EC50 (Caco-2 [3]) was over 5000 µM.

For `CCCCCCCCCCCCCCCC(=O)NCC(COP(=O)([O-])OCC[N+](C)(C)C)OCCCCCCCC` (centres undefined), the EC10x (Caco-2 [2]) was over 5000 µM and the EC50 (Caco-2 [3]) was over 5000 µM.

In the case of `CCCCCCCCCCCCCCCC(=O)NCC(COP(=O)([O-])OCC[N+](C)(C)C)OCCCCCCCCCCCC` (centres undefined), the EC10x (Caco-2 [2]) is reported as over 1000 µM and the EC50 (Caco-2 [3]) is reported as over 1000 µM.

Work on `CCCCCCCCCCCCCCCCCCOC(CNC(C)=O)COP(=O)([O-])OCC[N+](C)(C)C` (centres undefined) yielded a Potency index [1] of 1.11, an EC10x (Caco-2 [2]) of 340 µM and an EC50 (Caco-2 [3]) of 90 µM.

In the case of `CCCCCCCCCCCCCCCCOC(CNC(C)=O)COP(=O)([O-])OCC[N+](C)(C)C` (centres undefined), the Potency index [1] is reported as 1.43, the EC10x (Caco-2 [2]) is reported as 350 µM and the EC50 (Caco-2 [3]) is reported as 70 µM.

In the case of `CCCCCCCCCCCCCCOC(CNC(=O)CCCCCCCCC)COP(=O)([O-])OCC[N+](C)(C)C` (centres undefined), the EC10x (Caco-2 [2]) is reported as over 2000 µM and the EC50 (Caco-2 [3]) is reported as over 2000 µM.

Work on `CCCCCCCCCC(=O)NCC(COP(=O)([O-])OCC[N+](C)(C)C)OCCCC` (centres undefined) yielded a Potency index [1] of 1.24, an EC10x (Caco-2 [2]) of over 5000 µM and an EC50 (Caco-2 [3]) of 3190 µM. It also gave a CMC (Caco-2 [4]) of 1170 µM.

`CCCCCCCCCCCCCCCCOC(CNC(=O)CCCCCCCCCCC)COP(=O)([O-])OCC[N+](C)(C)C` (centres undefined) gave an EC10x (Caco-2 [2]) of over 500 µM and an EC50 (Caco-2 [3]) of over 500 µM.

`CCCCCCCC(=O)NCC(COP(=O)([O-])OCC[N+](C)(C)C)OCCCCCC` (centres undefined) showed an EC10x (Caco-2 [2]) of over 5000 µM and an EC50 (Caco-2 [3]) of over 5000 µM.

For `CCCCCCCCCCCCCCCCCC(=O)NCC(COP(=O)([O-])OCC[N+](C)(C)C)OCCCCCCCC` (centres undefined), the EC10x (Caco-2 [2]) was over 5000 µM and the EC50 (Caco-2 [3]) was over 5000 µM.

Molecule `CCCCCCCCCCCCCCCC(=O)NCC(COP(=O)([O-])OCC[N+](C)(C)C)OCCCC` (centres undefined) has a Potency index [1] of 1.11, an EC10x (Caco-2 [2]) of 480 µM and an EC50 (Caco-2 [3]) of 90 µM.

`CCCCCCCCCCCCCCCCOC(CNC(=O)CCCCC)COP(=O)([O-])OCC[N+](C)(C)C` (centres undefined) gave a Potency index [1] of 0.93, an EC10x (Caco-2 [2]) of 1350 µM and an EC50 (Caco-2 [3]) of 300 µM.

In the case of `CCCCCCCC(=O)NCC(COP(=O)([O-])OCC[N+](C)(C)C)OCCCC` (centres undefined), the EC10x (Caco-2 [2]) is reported as over 5000 µM and the EC50 (Caco-2 [3]) is reported as over 5000 µM.
